Results published in ChEMBL document CHEMBL1138297, “Design, synthesis, and multivariate quantitative structure-activity relationship of salicylanilides--potent inhibitors of type III secretion in Yersinia” (J Med Chem, 2007).

Tests used:
[1] = tested on: Yersinia pseudotuberculosis; test: Effect on T3S in Yersinia pseudotuberculosis 3 pIB29 assessed as inhibition of light emission at 20 uM by luciferase reporter gene assay
How it was run: (§1)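 YPIII pIB29 (yopE-luxAB) reporter strain grown overnight at ambient temperature in BHI with 5 mM EGTA and 20 mM MgCl2 to deplete calcium. Culture adjusted to OD600 0.15-0.25 and added to compounds in DMSO (final ≤1%). Incubated 1 h at ambient temperature with shaking, then 2 h at 37 °C. Decanal substrate added and luminescence read at once. Triplicates; repeated on ≥2 occasions.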

[2] = tested on: Yersinia pseudotuberculosis; test: Effect on T3S in Yersinia pseudotuberculosis 3 pIB29 assessed as inhibition of light emission at 50 uM by luciferase reporter gene assay; how it was run: as §1
[3] = tested on: Yersinia pseudotuberculosis; test: Effect on T3S in Yersinia pseudotuberculosis 3 pIB29 assessed as inhibition of light emission at 10 uM by luciferase reporter gene assay; how it was run: as §1
[4] = tested on: Yersinia pseudotuberculosis; test: Effect on T3S in Yersinia pseudotuberculosis 3 pIB29 assessed as inhibition of light emission at 0.5 uM by luciferase reporter gene assay; how it was run: as §1
[5] = tested on: Yersinia pseudotuberculosis; test: Effect on T3S in Yersinia pseudotuberculosis 3 pIB29 assessed as inhibition of light emission at 2 uM by luciferase reporter gene assay; how it was run: as §1
[6] = tested on: Yersinia pseudotuberculosis; test: Effect on T3S in Yersinia pseudotuberculosis 3 pIB29 assessed as inhibition of light emission at 1 uM by luciferase reporter gene assay; how it was run: as §1
[7] = tested on: Yersinia pseudotuberculosis; test: Effect on T3S in Yersinia pseudotuberculosis 3 pIB29 assessed as inhibition of light emission at 100 uM by luciferase reporter gene assay; how it was run: as §1
[8] = tested on: Yersinia pseudotuberculosis; test: Effect on T3S in Yersinia pseudotuberculosis 3 pIB29 assessed as inhibition of light emission at 5 uM by luciferase reporter gene assay; how it was run: as §1

SMILES | inhibition [1] [%] | inhibition [2] [%] | inhibition [3] [%] | inhibition [4] [%] | inhibition [5] [%] | inhibition [6] [%] | inhibition [7] [%] | inhibition [8] [%]
CC(=O)Oc1c(Cl)cccc1C(=O)Nc1ccc(SC(F)(F)F)cc1 | 70 | 98 | 55 | -1 | 12 | 6 | 100 | 34
O=C(Nc1ccc(Cl)cc1)c1cc(I)ccc1O | 85 | 80 | 91 | 55 | 90 | 68 | 78 | 91
Cc1cc(NC(=O)c2cc(Cl)ccc2O)ccc1Cl | 85 | 56 | 61 | 15 | 62 | 50 | 75 | 85
O=C(Nc1ccc(SC(F)(F)F)cc1)c1cc(I)cc(I)c1O | 100 | 100 | 83 | 19 | 39 | 17 | 100 | 75
O=C(Nc1ccc(SC(F)(F)F)cc1)c1cccc(Cl)c1O | 81 | 99 | 61 | -2 | 13 | 3 | 100 | 38
O=C(Nc1cc(Cl)ccc1F)c1cc(I)cc(I)c1O | 92 | 100 | 53 | 7 | 6 | 2 | 100 | 19
O=C(Nc1ccc(Br)cc1)c1cccc(Cl)c1O | 62 | 96 | 24 | 5 | 12 | 6 | 100 | 12
O=C(Nc1ccc(Cl)cc1)c1cc(I)cc(I)c1O | 100 | 100 | 100 | 15 | 60 | 47 | 99 | 95
CC(=O)Oc1c(Cl)cccc1C(=O)Nc1ccc(Br)cc1 | 36 | 78 | 18 | -2 | 9 | 8 | 99 | 12
O=C(Nc1ccc(Br)cc1)c1cc(I)cc(I)c1O | 100 | 100 | 100 | 36 | 74 | 64 | 100 | 94
CC(=O)Oc1c(I)cc(I)cc1C(=O)Nc1ccc(F)cc1 | 76 | 86 | 60 | 12 | 15 | 6 | 93 | 31
